Laboratory results from ChEMBL document CHEMBL2321654, “Design, modification and 3D QSAR studies of novel naphthalin-containing pyrazoline derivatives with/without thiourea skeleton as anticancer agents” (Bioorg Med Chem, 2013).
Active and inactive are the calls of the source. No cut-off for these calls is given here.

How the values were obtained:
[1] = system: A549; experiment: Antiproliferative activity against human A549 cells after 24 hrs by MTT assay; type: functional; conditions: A549, 24 h
In short: (§1)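 MCF-7 and A549 cells grown in DMEM/10% FBS, 5% CO2, 37 °C; seeded at 1000 cells/well and left 24 h to reattach. Compound stocks 20 mM in DMSO, diluted in medium; 3-fold serial dilutions gave final […]. Exposure 24 h at 37 °C, then MTT read-out at 590 nm. GI50 calculated from absorbance.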

[2] = system: MCF7; experiment: Antiproliferative activity against human MCF7 cells after 24 hrs by MTT assay; type: functional; conditions: MCF7, 24 h; in short: as §1
[3] = molecular target: Receptor tyrosine-protein kinase erbB-2 (Homo sapiens, UniProt P04626); experiment: Inhibition of human recombinant HER-2 cytoplasmic domain (676 to 1245) autophosphorylation after 1 hr
Chain of Receptor tyrosine-protein kinase erbB-2 (P04626 whole entry, the tested form may be a part): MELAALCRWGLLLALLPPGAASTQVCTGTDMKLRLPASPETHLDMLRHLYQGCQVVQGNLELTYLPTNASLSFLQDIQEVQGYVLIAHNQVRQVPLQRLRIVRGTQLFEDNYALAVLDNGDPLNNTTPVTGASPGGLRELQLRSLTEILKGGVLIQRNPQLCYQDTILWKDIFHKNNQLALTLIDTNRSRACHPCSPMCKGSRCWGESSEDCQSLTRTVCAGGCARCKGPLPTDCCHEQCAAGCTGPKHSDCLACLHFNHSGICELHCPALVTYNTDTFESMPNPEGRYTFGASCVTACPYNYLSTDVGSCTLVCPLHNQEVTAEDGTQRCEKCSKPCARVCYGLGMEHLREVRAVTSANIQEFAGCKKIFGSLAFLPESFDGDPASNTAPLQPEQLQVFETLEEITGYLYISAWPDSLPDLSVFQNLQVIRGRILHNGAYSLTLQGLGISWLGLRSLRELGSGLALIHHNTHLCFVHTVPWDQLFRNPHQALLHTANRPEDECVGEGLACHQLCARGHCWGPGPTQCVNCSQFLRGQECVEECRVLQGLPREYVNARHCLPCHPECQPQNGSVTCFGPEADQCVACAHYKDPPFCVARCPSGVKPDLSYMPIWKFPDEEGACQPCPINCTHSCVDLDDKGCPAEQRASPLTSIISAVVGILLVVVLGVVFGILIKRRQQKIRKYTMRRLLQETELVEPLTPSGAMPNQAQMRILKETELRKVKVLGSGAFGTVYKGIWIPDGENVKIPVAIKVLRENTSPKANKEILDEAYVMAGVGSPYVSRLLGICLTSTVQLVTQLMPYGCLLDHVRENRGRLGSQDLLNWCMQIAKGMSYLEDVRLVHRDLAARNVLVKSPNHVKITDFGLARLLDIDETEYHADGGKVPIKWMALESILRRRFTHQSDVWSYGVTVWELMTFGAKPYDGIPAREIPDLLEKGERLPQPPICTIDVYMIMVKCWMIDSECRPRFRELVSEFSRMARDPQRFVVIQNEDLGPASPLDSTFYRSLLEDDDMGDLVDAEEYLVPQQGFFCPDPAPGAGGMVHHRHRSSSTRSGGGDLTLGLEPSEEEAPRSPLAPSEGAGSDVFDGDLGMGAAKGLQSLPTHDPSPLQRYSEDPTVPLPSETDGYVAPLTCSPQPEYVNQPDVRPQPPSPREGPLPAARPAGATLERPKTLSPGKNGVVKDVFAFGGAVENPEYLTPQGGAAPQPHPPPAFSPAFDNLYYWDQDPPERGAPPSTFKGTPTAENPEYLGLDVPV
In short: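 His6-tagged HER-2 expressed in Sf-9 cells (3-day infection), purified by Ni-NTA at 4 °C. Enzyme (12.5 ng) preincubated with compound 10 min at room temperature, then 0.1 mM ATP-50 mM MgCl2 with MnCl2, Na3VO4 and DTT buffer added for 1 h. Autophosphorylation read by europium anti-phosphotyrosine DELFIA time-resolved fluorescence (ex 340/em 615 nm). Controls with and without ATP-MgCl2; triplicate.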

[4] = molecular target: Vascular endothelial growth factor receptor 2 (Homo sapiens, UniProt P35968); experiment: Inhibition of VEGFR-2 (unknown origin) using gastrin as substrate after 1 hr by fluorescence assay
Chain of Vascular endothelial growth factor receptor 2 (P35968 whole entry, the tested form may be a part): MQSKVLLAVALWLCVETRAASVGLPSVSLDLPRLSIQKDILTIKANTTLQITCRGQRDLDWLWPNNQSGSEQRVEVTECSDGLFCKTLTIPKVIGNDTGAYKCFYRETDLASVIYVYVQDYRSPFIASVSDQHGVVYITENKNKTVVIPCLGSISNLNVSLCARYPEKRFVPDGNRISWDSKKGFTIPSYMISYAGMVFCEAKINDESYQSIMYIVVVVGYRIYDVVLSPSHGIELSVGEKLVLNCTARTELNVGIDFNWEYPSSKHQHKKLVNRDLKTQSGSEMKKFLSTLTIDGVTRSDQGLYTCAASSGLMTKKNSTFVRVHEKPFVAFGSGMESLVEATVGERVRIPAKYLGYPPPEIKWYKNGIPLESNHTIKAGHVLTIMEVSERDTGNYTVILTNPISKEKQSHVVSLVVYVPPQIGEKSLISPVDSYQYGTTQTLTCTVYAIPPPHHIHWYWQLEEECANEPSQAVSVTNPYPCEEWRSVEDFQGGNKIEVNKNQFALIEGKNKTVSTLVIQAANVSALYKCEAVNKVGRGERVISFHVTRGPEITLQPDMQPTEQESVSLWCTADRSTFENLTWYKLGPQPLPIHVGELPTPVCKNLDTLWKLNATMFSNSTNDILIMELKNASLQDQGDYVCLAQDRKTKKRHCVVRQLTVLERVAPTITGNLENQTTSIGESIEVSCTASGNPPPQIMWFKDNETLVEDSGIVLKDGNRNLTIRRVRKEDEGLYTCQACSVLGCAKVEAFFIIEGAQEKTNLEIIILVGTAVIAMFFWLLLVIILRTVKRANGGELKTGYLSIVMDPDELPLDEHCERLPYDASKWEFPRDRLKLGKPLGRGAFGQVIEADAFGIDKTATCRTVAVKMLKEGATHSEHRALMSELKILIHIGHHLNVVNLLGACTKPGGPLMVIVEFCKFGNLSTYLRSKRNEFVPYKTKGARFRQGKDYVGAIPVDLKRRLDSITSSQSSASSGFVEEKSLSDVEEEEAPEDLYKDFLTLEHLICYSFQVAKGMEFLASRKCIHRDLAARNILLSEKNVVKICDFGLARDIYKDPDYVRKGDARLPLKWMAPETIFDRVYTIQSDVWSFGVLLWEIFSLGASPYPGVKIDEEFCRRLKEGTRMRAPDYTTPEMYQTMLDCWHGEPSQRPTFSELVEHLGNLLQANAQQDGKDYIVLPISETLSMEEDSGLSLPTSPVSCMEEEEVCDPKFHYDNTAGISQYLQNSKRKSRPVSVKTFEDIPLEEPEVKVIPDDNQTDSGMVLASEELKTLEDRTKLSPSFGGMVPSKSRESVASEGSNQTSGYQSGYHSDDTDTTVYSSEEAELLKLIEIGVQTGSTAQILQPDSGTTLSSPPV
In short: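 Phosphorylated or nonphosphorylated VEGFR-2 kinase domain, 5 nM, incubated with compound (10-point titration, 4 to 0.1 µM) and 1 µM gastrin substrate in Tris-HCl pH 7.5 with MgCl2, NaCl, EGTA, DTT, orthovanadate and BSA, 30 min at 25 °C. ATP then added to 11.8 µM final for 60 min at room temperature. Eu-anti-phosphotyrosine time-resolved fluorescence read at 665 nm; triplicate.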

[5] = molecular target: Receptor tyrosine-protein kinase erbB-3 (Homo sapiens, UniProt P21860); experiment: Inhibition of human recombinant HER-3 cytoplasmic domain (665 to 1339) autophosphorylation after 1 hr
Chain of Receptor tyrosine-protein kinase erbB-3 (P21860 whole entry, the tested form may be a part): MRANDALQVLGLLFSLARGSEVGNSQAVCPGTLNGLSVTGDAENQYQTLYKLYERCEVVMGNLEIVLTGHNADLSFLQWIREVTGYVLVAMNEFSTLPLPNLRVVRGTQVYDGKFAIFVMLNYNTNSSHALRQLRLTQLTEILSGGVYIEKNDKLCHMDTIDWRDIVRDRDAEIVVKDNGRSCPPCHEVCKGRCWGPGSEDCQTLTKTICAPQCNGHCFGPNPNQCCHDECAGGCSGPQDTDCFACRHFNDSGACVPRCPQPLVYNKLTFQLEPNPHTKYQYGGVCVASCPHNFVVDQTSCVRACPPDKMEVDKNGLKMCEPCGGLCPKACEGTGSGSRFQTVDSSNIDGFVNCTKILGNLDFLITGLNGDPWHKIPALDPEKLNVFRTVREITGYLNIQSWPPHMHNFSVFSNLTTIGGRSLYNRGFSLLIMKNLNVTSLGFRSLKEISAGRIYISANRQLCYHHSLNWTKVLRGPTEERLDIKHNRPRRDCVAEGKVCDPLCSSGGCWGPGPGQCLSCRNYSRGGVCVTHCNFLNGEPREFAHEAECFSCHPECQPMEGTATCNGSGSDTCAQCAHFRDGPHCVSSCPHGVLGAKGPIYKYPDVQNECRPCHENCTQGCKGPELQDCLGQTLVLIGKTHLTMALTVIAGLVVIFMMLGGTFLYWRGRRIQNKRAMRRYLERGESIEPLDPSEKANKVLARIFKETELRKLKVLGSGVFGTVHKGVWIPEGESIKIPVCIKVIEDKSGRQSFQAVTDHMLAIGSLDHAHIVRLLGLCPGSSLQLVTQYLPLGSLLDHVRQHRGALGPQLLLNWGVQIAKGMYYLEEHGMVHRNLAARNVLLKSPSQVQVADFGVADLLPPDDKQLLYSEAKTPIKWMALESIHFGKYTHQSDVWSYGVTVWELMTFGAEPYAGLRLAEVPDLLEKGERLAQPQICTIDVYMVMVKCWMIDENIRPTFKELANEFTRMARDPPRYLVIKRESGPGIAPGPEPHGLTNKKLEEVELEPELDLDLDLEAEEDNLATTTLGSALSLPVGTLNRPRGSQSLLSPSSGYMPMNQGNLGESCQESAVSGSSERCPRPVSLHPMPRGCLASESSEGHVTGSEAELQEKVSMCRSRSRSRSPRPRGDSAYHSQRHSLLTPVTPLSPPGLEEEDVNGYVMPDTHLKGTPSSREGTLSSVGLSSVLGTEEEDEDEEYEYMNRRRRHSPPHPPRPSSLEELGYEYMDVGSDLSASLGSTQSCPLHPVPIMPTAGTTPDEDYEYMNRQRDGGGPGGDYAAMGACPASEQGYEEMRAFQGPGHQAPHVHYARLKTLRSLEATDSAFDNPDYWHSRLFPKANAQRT
In short: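 HER-3 cytoplasmic domain (aa 665–1339) from 1.8 Kb human cDNA. Assayed by the same DELFIA autophosphorylation procedure as EGFR/HER-2: compound preincubated with enzyme, ATP-MgCl2 for 1 h, europium anti-phosphotyrosine time-resolved fluorescence read-out.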

[6] = molecular target: T1, Epidermal growth factor receptor (Homo sapiens, UniProt P00533); experiment: Inhibition of recombinant EGFR cytoplasmic domain (645 to 1186) (unknown origin) autophosphorylation after 1 hr
[7] = molecular target: Focal adhesion kinase 1 (Homo sapiens, UniProt Q05397); experiment: Inhibition of human-recombinant full-length FAK after 4 hrs by kinase-Glo-luminescence assay
Chain of Focal adhesion kinase 1 (Q05397 whole entry): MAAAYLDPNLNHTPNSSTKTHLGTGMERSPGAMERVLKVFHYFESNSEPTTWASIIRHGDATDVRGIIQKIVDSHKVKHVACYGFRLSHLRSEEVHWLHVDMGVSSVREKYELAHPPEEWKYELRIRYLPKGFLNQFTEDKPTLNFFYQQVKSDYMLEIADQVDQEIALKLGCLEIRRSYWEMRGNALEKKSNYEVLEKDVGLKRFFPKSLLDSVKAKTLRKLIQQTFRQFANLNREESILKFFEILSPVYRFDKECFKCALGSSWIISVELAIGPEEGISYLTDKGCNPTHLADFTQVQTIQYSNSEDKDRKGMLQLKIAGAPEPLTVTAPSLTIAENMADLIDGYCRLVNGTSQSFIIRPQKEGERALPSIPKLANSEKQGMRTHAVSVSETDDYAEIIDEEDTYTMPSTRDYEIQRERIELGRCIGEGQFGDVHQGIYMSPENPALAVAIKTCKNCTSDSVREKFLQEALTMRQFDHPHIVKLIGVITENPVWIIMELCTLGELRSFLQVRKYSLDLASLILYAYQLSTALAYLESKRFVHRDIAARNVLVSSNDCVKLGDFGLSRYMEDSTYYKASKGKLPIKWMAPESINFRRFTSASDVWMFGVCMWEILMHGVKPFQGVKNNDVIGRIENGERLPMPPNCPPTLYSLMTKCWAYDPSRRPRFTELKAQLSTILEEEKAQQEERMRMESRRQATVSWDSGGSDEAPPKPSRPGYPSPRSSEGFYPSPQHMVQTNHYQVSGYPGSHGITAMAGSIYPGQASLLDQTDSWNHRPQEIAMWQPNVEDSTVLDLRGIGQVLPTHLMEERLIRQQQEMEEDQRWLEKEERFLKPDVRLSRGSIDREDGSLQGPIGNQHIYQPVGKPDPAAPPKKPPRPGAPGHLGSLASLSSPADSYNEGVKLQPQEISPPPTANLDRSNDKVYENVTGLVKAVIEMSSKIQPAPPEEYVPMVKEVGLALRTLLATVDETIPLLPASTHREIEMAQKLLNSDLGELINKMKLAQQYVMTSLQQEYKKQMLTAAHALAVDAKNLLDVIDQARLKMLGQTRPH
In short: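 Full-length recombinant human FAK incubated with ATP and substrate in kinase buffer, with or without compound, for 4 h at room temperature. Final drug concentrations 100, 30, 10 and 3 µg/mL. Remaining ATP measured by Kinase-Glo luminescence.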

[8] = molecular target: T1, Epidermal growth factor receptor; conditions: A549, 0.02 to 0.32 uM
[9] = molecular target: T1, Epidermal growth factor receptor; conditions: A549, 0.02 to 0.32 uM; remark: listed apart in the source

| GI50 [1] | GI50 [2] | IC50 [3] | IC50 [4] | IC50 [5] | IC50 [6] | IC50 [7] | inhibition [8] | inhibition [9] | Structure (SMILES) |
| --- | --- | --- | --- | --- | --- | --- | --- | --- | --- |
| 160 nM | 550 nM | 1450 nM | – | – | – | – | – | – | COc1ccc(C2=NN(c3ccccc3)C(c3ccc4ccccc4c3)C2)cc1 (configuration not stated) |
| 230 nM | 440 nM | 1210 nM | – | – | 350 nM | – | – | – | NC(=S)N1N=C(c2ccc(Br)cc2)CC1c1ccc2ccccc2c1 (configuration not stated) |
| 1210 nM | 29100 nM | 6680 nM | – | – | 2060 nM | – | – | – | Cc1ccc(C2=NN(C(N)=S)C(c3cccc4ccccc34)C2)cc1 (configuration not stated) |
| 460 nM | 2120 nM | 3280 nM | – | – | 1040 nM | – | – | – | COc1ccc(C2=NN(C(N)=S)C(c3ccc4ccccc4c3)C2)cc1 (configuration not stated) |
| 270 nM | 390 nM | 1040 nM | 2100 nM | 63200 nM | 520 nM | 28700 nM | – | – | Cc1ccc(C2=NN(C(N)=S)C(c3ccc4ccccc4c3)C2)cc1 (configuration not stated) |
| 260 nM | 3310 nM | 3870 nM | – | – | – | – | – | – | NC(=S)N1N=C(c2ccc(Cl)cc2)CC1c1ccc2ccccc2c1 (configuration not stated) |
| 170 nM | 4180 nM | 4180 nM | 4100 nM | 55600 nM | 160 nM | 13600 nM | – | – | COc1ccc(C2=NN(C(N)=S)C(c3cccc4ccccc34)C2)cc1 (configuration not stated) |
| 4180 nM | 880 nM | 1750 nM | – | – | 3280 nM | – | – | – | NC(=S)N1N=C(c2ccc(F)cc2)CC1c1ccc2ccccc2c1 (configuration not stated) |
| 3210 nM | 13800 nM | 5690 nM | – | – | 3010 nM | – | – | – | NC(=S)N1N=C(c2ccccc2)CC1c1ccc2ccccc2c1 (configuration not stated) |
| 310 nM | 350 nM | 880 nM | 3200 nM | 51700 nM | 660 nM | 9900 nM | – | – | NC(=S)N1N=C(c2ccc(Cl)c(Cl)c2)CC1c1ccc2ccccc2c1 (configuration not stated) |

Further lines, the molecule ahead of its results:

| Structure (SMILES) | GI50 [1] | GI50 [2] | IC50 [3] | IC50 [4] | IC50 [5] | IC50 [6] | IC50 [7] | inhibition [8] | inhibition [9] |
| --- | --- | --- | --- | --- | --- | --- | --- | --- | --- |
| Cc1ccc(C2=NN(c3ccccc3)C(c3ccc4ccccc4c3)C2)cc1 (configuration not stated) | 130 nM | 390 nM | 1130 nM | 1560 nM | 45300 nM | 60 nM | 11500 nM | – | – |
| NC(=S)N1N=C(c2ccccc2)CC1c1cccc2ccccc12 (configuration not stated) | 1440 nM | 44500 nM | 7240 nM | – | – | 2230 nM | – | – | – |
| COc1ccc(C2CC(c3ccc(C)c(C)c3)=NN2C(N)=S)cc1 (configuration not stated) | 340 nM | 3790 nM | 2770 nM | – | – | – | – | – | – |
| Clc1ccc(C2=NN(c3ccccc3)C(c3ccc4ccccc4c3)C2)cc1Cl (configuration not stated) | 110 nM | 390 nM | 1020 nM | 1830 nM | 35900 nM | 50 nM | 6200 nM | Active | Active |
| NC(=S)N1N=C(c2ccc(Br)cc2)CC1c1cccc2ccccc12 (configuration not stated) | 49100 nM | > 50000 nM | 9150 nM | – | – | 5680 nM | – | – | – |
| NC(=S)N1N=C(c2ccc(Cl)cc2)CC1c1cccc2ccccc12 (configuration not stated) | 380 nM | 11200 nM | 5460 nM | – | – | – | – | – | – |
| NC(=S)N1N=C(c2ccc(Cl)c(Cl)c2)CC1c1ccc(O)cc1 (configuration not stated) | 33500 nM | 27600 nM | 6580 nM | – | – | – | – | – | – |
| c1ccc(C2=NN(c3ccccc3)C(c3ccc4ccccc4c3)C2)cc1 (configuration not stated) | 220 nM | 730 nM | 1890 nM | – | – | 240 nM | – | – | – |
| C#Cc1cccc(Nc2ncnc3cc(OCCOC)c(OCCOC)cc23)c1 [ERLOTINIB] | 30 nM | 80 nM | – | – | – | – | – | – | – |
| NC(=S)N1N=C(c2ccc(F)cc2)CC1c1cccc2ccccc12 (configuration not stated) | > 50000 nM | > 50000 nM | 10600 nM | – | – | 8250 nM | – | – | – |
| Brc1ccc(C2=NN(c3ccccc3)C(c3cccc4ccccc34)C2)cc1 (configuration not stated) | 250 nM | 1030 nM | 2320 nM | – | – | 490 nM | – | – | – |
| Cc1ccc(C2=NN(c3ccccc3)C(c3cccc4ccccc34)C2)cc1 (configuration not stated) | 190 nM | 740 nM | 1910 nM | – | – | 200 nM | – | – | – |
| COc1ccc(C2=NN(c3ccccc3)C(c3cccc4ccccc34)C2)cc1 (configuration not stated) | 160 nM | 1710 nM | 3010 nM | 3400 nM | 40200 nM | 100 nM | 10300 nM | – | – |
| Clc1ccc(C2=NN(c3ccccc3)C(c3cccc4ccccc34)C2)cc1 (configuration not stated) | 330 nM | 1820 nM | 3070 nM | – | – | 680 nM | – | – | – |
| Fc1ccc(C2=NN(c3ccccc3)C(c3ccc4ccccc4c3)C2)cc1 (configuration not stated) | 230 nM | 850 nM | 2010 nM | – | – | 300 nM | – | – | – |
| Clc1ccc(C2=NN(c3ccccc3)C(c3ccc4ccccc4c3)C2)cc1 (configuration not stated) | 160 nM | 530 nM | 1460 nM | – | – | 110 nM | – | – | – |
| Fc1ccc(C2=NN(c3ccccc3)C(c3cccc4ccccc34)C2)cc1 (configuration not stated) | 490 nM | 2680 nM | 3590 nM | – | – | 1070 nM | – | – | – |
| Clc1ccc(C2=NN(c3ccccc3)C(c3cccc4ccccc34)C2)cc1Cl (configuration not stated) | 200 nM | 810 nM | 1980 nM | – | – | 140 nM | – | – | – |
| NC(=S)N1N=C(c2ccc(Cl)c(Cl)c2)CC1c1cccc2ccccc12 (configuration not stated) | 180 nM | 33100 nM | 6840 nM | – | – | 210 nM | – | – | – |
| c1ccc(C2=NN(c3ccccc3)C(c3cccc4ccccc34)C2)cc1 (configuration not stated) | 1980 nM | 3290 nM | 3830 nM | – | – | 2520 nM | – | – | – |
| Brc1ccc(C2=NN(c3ccccc3)C(c3ccc4ccccc4c3)C2)cc1 (configuration not stated) | 360 nM | 480 nM | 1280 nM | – | – | 710 nM | – | – | – |
